Assay results pooled from the literature.
Protocols differ between the studies behind these lines.
Target: Serine/threonine-protein kinase D2 (PRKD2, Homo sapiens, UniProt Q9BZL6)
Residues used in one study (Q9BZL6 1-878): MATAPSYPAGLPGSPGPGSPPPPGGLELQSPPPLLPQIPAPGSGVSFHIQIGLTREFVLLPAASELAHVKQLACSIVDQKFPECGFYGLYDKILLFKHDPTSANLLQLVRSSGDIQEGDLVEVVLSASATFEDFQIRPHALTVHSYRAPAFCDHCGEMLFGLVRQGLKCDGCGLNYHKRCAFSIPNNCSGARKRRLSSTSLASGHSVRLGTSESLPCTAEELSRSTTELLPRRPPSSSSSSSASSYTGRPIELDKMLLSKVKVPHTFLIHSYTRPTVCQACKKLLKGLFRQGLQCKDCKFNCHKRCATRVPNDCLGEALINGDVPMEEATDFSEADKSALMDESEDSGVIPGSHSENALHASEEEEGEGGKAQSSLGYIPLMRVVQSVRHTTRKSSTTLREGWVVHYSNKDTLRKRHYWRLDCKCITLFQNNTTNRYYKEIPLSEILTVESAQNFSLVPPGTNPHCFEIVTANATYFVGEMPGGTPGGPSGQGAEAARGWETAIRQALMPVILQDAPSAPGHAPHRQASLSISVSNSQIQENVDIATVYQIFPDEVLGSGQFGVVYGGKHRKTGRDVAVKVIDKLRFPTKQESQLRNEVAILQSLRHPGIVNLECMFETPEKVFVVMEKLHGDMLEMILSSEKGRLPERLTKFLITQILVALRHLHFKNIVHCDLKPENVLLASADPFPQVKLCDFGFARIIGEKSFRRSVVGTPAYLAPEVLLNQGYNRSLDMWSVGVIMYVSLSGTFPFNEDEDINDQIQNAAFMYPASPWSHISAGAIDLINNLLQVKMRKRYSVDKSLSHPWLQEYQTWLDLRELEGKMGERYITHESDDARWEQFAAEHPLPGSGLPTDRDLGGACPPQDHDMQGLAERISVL

SMILES	read-out	action	method	concentration	endpoint	value
COc1cc(-c2cn(C3CCc4ccccc4N(CC(F)(F)F)C3=O)nn2)ccc1-n1ccc(C)n1 (stereo not drawn)	cell-free assay		competition with immobilised ligand	1 µM	remaining binding	86%
Cn1c2c(c3ccc(Cl)c(Cl)c31)C(C#N)C1(CCCCC1)NC2=O (racemic)	thermal stability		DSF	10 µM	ΔTm	0.1 °C
Nc1ncnc2occ(-c3ccc(NC(=O)Nc4cc(C(F)(F)F)ccc4F)cc3)c12	cell-free assay	inhibitor		20 µM	remaining signal	43%
CSc1cccnc1N1CCN(Cc2nc3ccccc3[nH]2)CC1	cell-free assay		competition with immobilised ligand	1 µM	remaining binding	100%
O=C1Nc2ccc(Cl)cc2C1=Cc1cc(Cl)c(O)c(Cl)c1	cell-free assay			0.5 µM	remaining signal	95.5%
CC1(C)NC(=O)c2[nH]c3c(Cl)c(Cl)ccc3c2C1C#N (stereo not drawn)	thermal stability		DSF	10 µM	ΔTm	-0.1 °C
Cc1ccc(NC(=O)c2ccc(C)c(C(F)(F)F)c2)cc1C#Cc1nn(C2CCC(O)CC2)c2ncnc(N)c12 (stereo not drawn)	cell-free assay			10 µM	remaining signal	108%
CNC(=O)c1cc(Oc2ccc(NC(=O)Nc3ccc(Cl)c(C(F)(F)F)c3)cc2)ccn1	enzyme activity	inhibitor		0.3 µM	inhibition	5%
Cn1c2c(c3ccc(Cl)c(Cl)c31)C(C#N)C1(CCOCC1)NC2=O (stereo not drawn)	thermal stability		DSF	10 µM	ΔTm	-0.1 °C
Cc1cnc(NC2CCOCC2)nc1-n1cnc(C(=O)NC(CN)c2cc(F)cc(Cl)c2)c1 (stereo not drawn)	enzyme activity	inhibitor	radiometric	1 µM	remaining activity	5%
CN1CC(Oc2cnc(C#N)cc2-c2ccn3nc(NC(=O)C4CC4)cc3c2)C1	enzyme activity	inhibitor		1 µM	inhibition	-22%
Cc1ccc(Nc2nccc(N(C)c3ccc4c(C)n(C)nc4c3)n2)cc1S(N)(=O)=O	enzyme activity	inhibitor		0.3 µM	inhibition	9%
Cn1c2c(c3ccc(Cl)c(Cl)c31)C(C#N)C1(CCN(C(=O)OC(C)(C)C)CC1)NC2=O (racemic)	thermal stability		DSF	10 µM	ΔTm	0 °C
CCN(CC)CCNC(=O)c1c(C)[nH]c(/C=C2\C(=O)Nc3ccc(F)cc32)c1C	enzyme activity	inhibitor		0.3 µM	inhibition	30%
Cn1c2c(Cl)c(Cl)ccc2c2cn[nH]c(=O)c21	thermal stability		DSF	10 µM	ΔTm	0.1 °C
Cc1c(NC(=O)c2cc(C(N)=O)nc3cc(F)ccc23)c(C(F)(F)F)nn1Cc1ccc(C(C)(C)C)cc1	cell-free assay		competition with immobilised ligand	1 µM	remaining binding	100%
Cn1cncc1C1=CN(c2ncnc3[nH]cnc23)CCS1	enzyme activity	inhibitor	radiometric	2 µM	inhibition	93.1%

SMILES	read-out	action	method	concentration	endpoint	value
CCN(CC)c1ccc(C2=NNC(=O)CC2C)cc1[N+](=O)[O-] (stereo not drawn)	enzyme activity	inhibitor		10 µM	remaining activity	106%
CC(C)(C)c1nc2c(s1)c1nc(N)ncc1c1ccc(NS(=O)(=O)c3c(F)cccc3F)c(F)c12	enzyme activity	inhibitor	radiometric	1 µM	remaining activity	79%
Nc1cnc(N2CCc3cc(S(=O)(=O)Nc4c(F)cc(Cl)cc4F)cc(N4CCCC4=O)c32)nc1	cell-free assay		competition with immobilised ligand	1 µM	remaining binding	100%
COc1cc2ncnc(Nc3ccc(Oc4ccccc4)c(C)c3C)c2cc1OC	enzyme activity	inhibitor		1 µM	inhibition	2%
Cc1cc(C)c(-n2ccn3nc(-c4cccnc4)cc23)cc1NC(=O)c1cc(C#N)cc(S(F)(F)(F)(F)F)c1	cell-free assay		competition with immobilised ligand	0.1 µM	remaining binding	100%
Cn1c2c(c3ccc(Cl)c(Cl)c31)C(C#N)C1(CCNCC1)NC2=O (racemic)	thermal stability		DSF	10 µM	ΔTm	0.9 °C
COc1cccc2c(NCc3ccccc3)nc(-n3c(N)nc4ccccc43)nc12	target engagement in cells	inhibitor	chemoproteomics	20 mM	inhibition	-4.3%
O=C1NC(=O)c2cc(Nc3ccc(F)cc3)c(Nc3ccc(F)cc3)cc21	cell-free assay			0.5 µM	remaining signal	86.8%
O=C(Nc1cnn(-c2csc(C(=O)NC3COC3)c2)c1)Nc1ccccc1Cl	enzyme activity	inhibitor		5 µM	remaining activity	92.8%
Cc1ccc(C(=O)Nc2ccc(CN3CCN(C)CC3)c(C(F)(F)F)c2)cc1C#Cc1cnc2cccnn12	enzyme activity	inhibitor		23.5 nM	remaining activity	95%
COc1cccc(CNC(=O)c2nc3scc(COCc4ccc(C(=O)O)cc4)c3c(=O)[nH]2)c1	cell-free assay		competition with immobilised ligand	1 µM	remaining binding	100%
COc1ccc(COc2ccc(Cc3cnc(N)nc3N)cc2OC)cc1	cell-free assay			0.5 µM	remaining signal	99.4%
CCS(=O)(=O)c1cc2cc(C[C@@](O)(CC(C)(C)c3ccc(F)cc3C(N)=O)C(F)(F)F)[nH]c2cn1	cell-free assay		competition with immobilised ligand	1 µM	remaining binding	89%
Cn1cnc(Br)c1C1=CN(c2ncnc3[nH]cnc23)CCS1	enzyme activity	inhibitor	radiometric	50 nM	inhibition	19.1%
CCCCN(CCCC)C(=O)CN1C[C@H](c2cc(OC)c3c(c2)OCO3)[C@@H](C(=O)O)[C@@H]1CC(C)(C)CCC	cell-free assay		competition with immobilised ligand	1 µM	remaining binding	100%
CC(C)(O)[C@H]1CC[C@H](Nc2ccc3ncc(-c4cccc(C(F)(F)F)c4)n3n2)CC1	enzyme activity	inhibitor		1 µM	remaining activity	92%
